Data: paper PMC5477668 (Journal of medicinal chemistry, 2017)

Experiments:
PAD2 [1] = biological target: T1, PAD2 (Homo sapiens, UniProt Q9Y2J8); assay: Target engagement assay with HEK293T/PAD2 cells; type: cell-based
PAD1 = PAD1 inactivation kinetics; type: biochemical
Method in brief: (§1)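 Purified PAD enzyme (2.0 μM) was preincubated at 37 °C with various inactivator concentrations in 50 mM HEPES pH 7.6, 10 mM CaCl2 and 2 mM DTT. Aliquots taken over time were added to the same buffer containing 10 mM BAEE, run for 15 min, then quenched in liquid nitrogen. Citrulline was measured by COLDER. k_obs came from exponential decay fits, and k_inact and K_I from saturation fits. At least duplicate.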

PAD2 [2] = biological target: T1, PAD2; assay: PAD2 inactivation kinetics; type: biochemical; settings: for PAD2 potency: as compared to BB-F-amidine (4a) and BB-Cl-amidine (4b); for fold increase in PAD2 potency and selectivity: relative to Cl-amidine; for fold more potent PAD2 inhibitor in vitro: than BB-Cl-amidine (4b); for PAD2-selectivity: up to, other isozyme not named; for fold decrease in PAD2 potency: compared to 30a
Method in brief: as §1

PAD4 = PAD4 inactivation kinetics; type: biochemical
Method in brief: as §1

HEK293T/PAD2 cells = assay: Cellular uptake assay; type: in vitro ADME, human
Method in brief: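 HEK293T/PAD2 cells in HBS with 2 mM CaCl2 were treated with 0.5 μM ionomycin and test compound at 25 μM, as in the target engagement protocol. Cells were scraped, washed 4× with HBS, extracted in acetonitrile by sonication for 1 h at 0 °C, then cleared, filtered and analysed by LCMS. Analyte peak area was compared with the peak area of 25 μM compound injected directly.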

HEK293T cells = assay: Cytotoxicity study; type: cell-based, human; settings: than BB-Cl-amidine (4b)
Method in brief: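 Human HEK293T cells were plated at 2.5 × 10⁶ cells/well. Next day they were exposed for 24 h to DMSO, Triton X-100, or a range of test-compound concentrations. Viability was read by XTT absorbance at 475 nm. EC50 came from an eight-point dose-response fit with range, slope factor and background terms.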

[3] = as compared to BB-F-amidine (4a)
[4] = as compared to BB-Cl-amidine (4b)

T1 sequence (Q9Y2J8 whole entry): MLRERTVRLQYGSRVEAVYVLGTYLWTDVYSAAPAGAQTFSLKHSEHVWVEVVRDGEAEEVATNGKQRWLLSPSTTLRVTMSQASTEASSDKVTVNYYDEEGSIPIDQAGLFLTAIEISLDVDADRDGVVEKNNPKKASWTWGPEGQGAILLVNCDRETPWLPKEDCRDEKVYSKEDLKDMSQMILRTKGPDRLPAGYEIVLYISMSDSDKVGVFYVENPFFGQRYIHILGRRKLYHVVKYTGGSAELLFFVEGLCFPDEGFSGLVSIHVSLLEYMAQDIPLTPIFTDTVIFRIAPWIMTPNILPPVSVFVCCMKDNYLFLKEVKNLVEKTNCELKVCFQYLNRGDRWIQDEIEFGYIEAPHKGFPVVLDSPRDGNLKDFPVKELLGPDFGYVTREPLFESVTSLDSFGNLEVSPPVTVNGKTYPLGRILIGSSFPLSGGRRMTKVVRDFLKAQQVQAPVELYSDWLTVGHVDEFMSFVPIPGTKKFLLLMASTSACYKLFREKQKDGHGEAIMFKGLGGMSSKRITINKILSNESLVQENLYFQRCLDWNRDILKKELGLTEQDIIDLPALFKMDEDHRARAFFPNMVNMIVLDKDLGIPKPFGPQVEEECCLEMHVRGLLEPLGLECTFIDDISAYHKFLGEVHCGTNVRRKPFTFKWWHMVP

`N=C(CF)NCCC[C@H](NC(=O)c1ccc(-c2ccccc2)cc1)c1nc2ccccc2[nH]1` [4a] was tested, and the “fold less potent in the target engagement assay” value (PAD2 [1]; than BB-Cl-amidine (4b)) was ~ 3 fold.
With `N=C(CF)NCCC[C@H](NC(=O)c1ccccc1C(=O)O)c1nc2ccccc2[nH]1` [9a] the “fold increase in PAD1 inhibition” value (PAD1; [3]) was 18 fold, the PAD2 potency (PAD2 [2]) was “relatively unaffected” and the “fold increase in PAD4 inhibition” value (PAD4; [3]) was 6.5 fold.
With `N=C(CCl)NCCC[C@H](NC(=O)c1ccccc1C(=O)O)c1nc2ccccc2[nH]1` [9b] the “fold increase in PAD1 inhibition” value (PAD1; [4]) was 1.8 fold, the PAD2 potency (PAD2 [2]) was “relatively unaffected” and the “fold increase in PAD4 inhibition” value (PAD4; [4]) was 2.3 fold.
With `CCn1c([C@H](CCCNC(=N)CF)NC(=O)c2ccccc2C(=O)O)nc2ccccc21` [11a] the “fold increase in PAD2 inhibition” value (PAD2 [2]; [3]) was 26 fold.
For `N=C(CF)NCCC[C@H](NC(=O)c1cccc2c1C(=O)NC2)c1nc2ccccc2[nH]1` [14a], the “fold increase in PAD2 inhibition” value (PAD2 [2]; as compared to 9a) was ~ 7 fold, the “fold increase in PAD2 inhibition” value (PAD2 [2]; [3]) was ~ 9 fold and the “fold increase in PAD4 inhibition” value (PAD4; as compared to 9a) was ~ 1.4 fold.
`CCn1c([C@H](CCCNC(=N)CF)NC(=O)c2cccc3c2C(=O)NC3)nc2ccccc21` [16a] was tested, and the “fold increase in PAD2 inhibition” value (PAD2 [2]; as compared to 9a) was ~ 41 fold, the “fold increase in PAD2 inhibition” value (PAD2 [2]; [3]) was ~ 51 fold and the “occupancy of PAD2” value (PAD2 [1]; at 25 μM, HEK293T/PAD2 cells) was “roughly half as potent”.
`COc1cccc2c1nc([C@H](CCCNC(=N)CF)NC(=O)c1cccc3c1C(=O)NC3)n2C` [30a] was tested, and the “fold increase in PAD2 potency and selectivity” value (PAD2 [2]) was over 100 fold, the “fold more potent PAD2 inhibitor in vitro” value (PAD2 [2]) was 12–50 fold and the PAD2-selectivity (PAD2 [2]) was “up to 106 fold”. The “fold more compound able to enter HEK293T cells” value (HEK293T/PAD2 cells; than 41a) was 6 fold and the fold less cytotoxic (HEK293T cells) was over 30 fold.
With `CCn1c([C@H](CCCNC(=N)CF)NC(=O)c2cccc3c2C(=O)NC3)nc2c(OC)cccc21` [31a] the “fold decrease in PAD2 potency” value (PAD2 [2]) was 4 fold, the “fold more potent PAD2 inhibitor in vitro” value (PAD2 [2]) was 12–50 fold and the fold less cytotoxic (HEK293T cells) was over 30 fold.
For `CCOc1cccc2c1nc([C@H](CCCNC(=N)CF)NC(=O)c1cccc3c1C(=O)NC3)n2C` [32a], the “fold decrease in PAD2 potency” value (PAD2 [2]) was ~ 2 fold, the “fold more potent PAD2 inhibitor in vitro” value (PAD2 [2]) was 12–50 fold and the fold less cytotoxic (HEK293T cells) was over 30 fold.
With `CCOc1cccc2c1nc([C@H](CCCNC(=N)CCl)NC(=O)c1cccc3c1C(=O)NC3)n2C` [32b] the “fold decrease in PAD2 potency” value (PAD2 [2]) was ~ 2 fold.
In the case of `COc1ccc2c(c1)nc([C@H](CCCNC(=N)CF)NC(=O)c1cccc3c1C(=O)NC3)n2C` [37a], the “fold more potent PAD2 inhibitor in vitro” value (PAD2 [2]) is reported as 12–50 fold and the fold less cytotoxic (HEK293T cells) is reported as over 30 fold.
With `CCN1Cc2cccc(C(=O)N[C@@H](CCCNC(=N)CF)c3nc4c(OC)cccc4n3C)c2C1=O` [41a] the “fold increase in PAD2 inhibition” value (PAD2 [2]; [3]) was over 300 fold, the “fold increase in PAD2 potency and selectivity” value (PAD2 [2]) was over 100 fold and the PAD2-selectivity (PAD2 [2]) was “up to 106 fold”. For the same molecule, the “fold less compound internalized by the cell” value (HEK293T/PAD2 cells; than unsubstituted lactams 30a, 31a, 32a, and 37a, mass spectrometry) was ~ 6 fold.
With `COc1cccc2c1nc([C@H](CCCNC(=N)CF)NC(=O)c1cccc3c1C(=O)N(C)C3)n2C` [49a] the “fold increase in PAD2 potency and selectivity” value (PAD2 [2]) was over 100 fold and the PAD2-selectivity (PAD2 [2]) was “up to 106 fold”.
